Measured values of several laboratories.
Protocols differ between the studies behind these lines.

| SMILES | cell line | effect on | technique | time | IC50 |
| --- | --- | --- | --- | --- | --- |
| COc1ccc(Br)cc1/C=C/C(=O)c1ccc(NC(C)=O)cc1 | MEF | cell growth or viability | MTT | 72 h | 1 µM |
| C=CC(=O)Nc1cc(Nc2nccc(-c3cn(C4CC4)c4ccccc34)n2)c(OC)cc1N(C)CCN(C)C | PC-9 | cell growth or viability | ATP luminescence | 72 h | 0.0041 µM |
| CC(C)[C@H](N)c1nc2cc(-c3ccncc3F)sc2c(=O)[nH]1 | SHP77 | cell growth or viability | MTT | – | 0.76 µM |
| CC1=C(O)C(=O)C=C2C1=CC=C1[C@@]2(C)CC[C@@]2(C)[C@@H]3C[C@](C)(C(=O)OCCCCCO)CC[C@]3(C)CC[C@]12C | AGS | cell growth or viability | MTT | 48 h | 0.43 µM |
| COc1c(C)c(OC)c2c(c1C)OC(c1ccccc1)CC2=O (stereo not drawn) | KKU-M213 | cell growth or viability | SRB | 72 h | > 50 µM |
| CC1=C(O)C(=O)C=C2C1=CC=C1[C@@]2(C)CC[C@@]2(C)[C@@H]3C[C@](C)(C(=O)OCCCCCCO)CC[C@]3(C)CC[C@]12C | AGS | cell growth or viability | MTT | 48 h | 0.36 µM |
| CC(=O)Nc1nc(C)c(-c2csc(Nc3ccccc3)n2)s1 | MEF | cell growth or viability | MTT | 72 h | 21.4 µM |
| CCSC(=O)c1ncn2c(=O)n(C)nnc12 | U-87 MG | cell growth or viability | resazurin | 7 days | 64 µM |
| C=C(C)C(=O)Nc1ccc(-c2c(-c3ccc(Oc4nccc(C)n4)c(F)c3)c3c(N)ncnc3n2C)cc1 | JMSU-1 | cell growth or viability | ATP luminescence | 96 h | 1.06 µM |
| CC1=C(O)C(=O)C=C2C1=CC=C1[C@@]2(C)CC[C@@]2(C)[C@@H]3C[C@](C)(C(=O)OCCCBr)CC[C@]3(C)CC[C@]12C | AGS | cell growth or viability | MTT | 48 h | 0.36 µM |
| CCCCCCCCCCCC(=O)Oc1c(C)c(O)c(C(=O)/C=C/c2ccccc2)c(OC)c1C | KKU-M213 | cell growth or viability | SRB | 72 h | > 50 µM |
| COc1ccc(C2=N[C@@H](c3ccc(Cl)cc3)[C@@H](c3ccc(Cl)cc3)N2C(=O)N2CCNC(=O)C2)c(OC(C)C)c1 | DU-4475 | cell growth or viability | MTS | 48 h | 4 µM |
| CC1=C(O)C(=O)C=C2C1=CC=C1[C@@]2(C)CC[C@@]2(C)[C@@H]3C[C@](C)(C(=O)OCCCn4ccc5ccccc54)CC[C@]3(C)CC[C@]12C | AGS | cell growth or viability | MTT | 48 h | 2.1 µM |
| O=C1NC(=NCc2cccs2)S/C1=C\c1ccc2ncccc2c1 | EKVX | cell growth or viability | – | – | > 10 µM |
| COc1cccc2c1C(=O)c1c(O)c3c(c(O)c1C2=O)C[C@@](O)(C(=O)CO)C[C@@H]3O[C@H]1C[C@H](N)[C@H](O)[C@H](C)O1 | AGS | cell growth or viability | MTT | 24 h | < 0.625 µM |
| O=C(c1cc(Cc2n[nH]c(=O)c3ccccc23)ccc1F)N1CCN(C(=O)C2CC2)CC1 | SK-OV-3 | colony formation | – | – | 7.6 µM |
| CC1=C(O)C(=O)C=C2C1=CC=C1[C@@]2(C)CC[C@@]2(C)[C@@H]3C[C@](C)(C(=O)OCCO)CC[C@]3(C)CC[C@]12C | AGS | cell growth or viability | MTT | 48 h | 0.47 µM |
| CCN1CCN(c2ccc(Nc3cc(N(C)C(=O)Nc4c(Cl)c(OC)cc(OC)c4Cl)ncn3)cc2)CC1 | JMSU-1 | cell growth or viability | ATP luminescence | 96 h | 0.0259 µM |
| CC1=C(O)C(=O)C=C2C1=CC=C1[C@@]2(C)CC[C@@]2(C)[C@@H]3C[C@](C)(C(=O)OCCCN4C(=O)C5C=CC=CC5C4=O)CC[C@]3(C)CC[C@]12C (stereo partly drawn) | AGS | cell growth or viability | MTT | 48 h | 0.37 µM |
| Cc1cnc(NC2CCOCC2)nc1-n1cnc(C(=O)NC(CN)c2cc(F)cc(Cl)c2)c1 (stereo not drawn) | JVM13 | cell growth or viability | MTS | – | 2.7 µM |
| CCCCN(CCCC)C(=O)c1ncn2c(=O)n(C)nnc12 | U-87 MG | cell growth or viability | resazurin | 7 days | 27 µM |
